{
  "source": "ChEMBL document CHEMBL4706633",
  "about": "“Design, Synthesis, and Biological Evaluation of a Series of Oxazolone Carboxamides as a Novel Class of Acid Ceramidase Inhibitors” (J Med Chem, 2020)",
  "key": {"Acid ceramidase [1]": {"target": "T1, Acid ceramidase (Homo sapiens, UniProt Q13510)", "T1 sequence (Q13510 whole entry)": "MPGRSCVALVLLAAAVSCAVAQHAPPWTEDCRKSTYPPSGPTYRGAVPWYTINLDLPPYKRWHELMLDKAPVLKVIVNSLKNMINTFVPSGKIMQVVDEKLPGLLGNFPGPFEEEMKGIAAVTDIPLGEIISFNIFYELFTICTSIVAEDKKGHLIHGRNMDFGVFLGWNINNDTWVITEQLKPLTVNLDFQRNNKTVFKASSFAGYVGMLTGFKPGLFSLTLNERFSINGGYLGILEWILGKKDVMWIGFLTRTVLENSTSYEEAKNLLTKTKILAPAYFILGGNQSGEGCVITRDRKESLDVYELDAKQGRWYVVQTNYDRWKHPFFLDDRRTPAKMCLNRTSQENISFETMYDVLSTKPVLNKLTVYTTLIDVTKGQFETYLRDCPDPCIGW", "test": "Inhibition of human acid ceramidase using Rbm14-12 fluorogenic substrate incubated for 1 hr by fluorescence assay"}, "[2]": {"test": "Half life in mouse plasma at 2 uM by LC/MS-MS analysis", "format": "ADME, cell-free", "outline": "(§1)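 Kinetic aqueous solubility was measured in PBS, pH 7.4. Metabolic stability was measured as t1/2 in mouse plasma and mouse liver microsomes, with microsomal data also given as % compound remaining at 1 h. Values are means of at least two independent experiments, each in two technical replicates.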"}, "[3]": {"test": "Half life in mouse liver microsomes at 4.6 uM in presence of NADPH by LC/MS-MS analysis", "format": "ADME, Microsome", "outline": "as §1"}, "[4]": {"test": "Kinetic solubility in pH 7.4 PBS buffer at 250 uM incubated for 1 hr by UPLC/MS analysis", "format": "physicochemical", "conditions": "read-out: Kinetic_solubility", "outline": "as §1"}, "Acid ceramidase [5]": {"target": "T1, Acid ceramidase", "test": "Inhibition of human acid ceramidase"}, "[6]": {"test": "Stability in mouse plasma at 2 uM after 120 mins by LC/MS-MS analysis", "format": "ADME, cell-free", "conditions": "read-out: Stabilty"}, "[7]": {"target": "T2, Acid ceramidase (Homo sapiens) (UniProt Q13510)", "T2 sequence (whole entry)": "T1 sequence (Q13510 whole entry)", "test": "Inhibition of acid ceramidase in human NCI-H460 cells at 25 uM relative to control", "format": "cell-based"}, "Acid ceramidase [8]": {"target": "T1, Acid ceramidase", "test": "Inhibition of acid ceramidase in human SK-OV-3 cell lysates", "format": "subcellular"}, "[9]": {"target": "T2, Acid ceramidase (Homo sapiens)", "test": "Inhibition of human acid ceramidase at 10 uM using N-lauroyl ceramide incubated for 1 hr by LC/MS analysis relative to control"}, "[10]": {"test": "Stability in mouse liver microsomes at 4.6 uM in presence of NADPH after 60 mins by LC/MS-MS analysis", "format": "ADME, Microsome", "conditions": "read-out: Stabilty", "outline": "as §1"}, "[11]": {"test": "Half life in pH 7 0.01M PBS buffer at 2 uM by LC/MS-MS analysis", "format": "physicochemical"}, "[12]": {"target": "T2, Acid ceramidase (Homo sapiens)", "test": "Inhibition of human acid ceramidase at 1 to 10 uM using N-lauroyl ceramide incubated for 1 hr by LC/MS analysis", "conditions": "dose 1-10 µM"}, "[13]": {"test": "Half life in mouse plasma", "format": "ADME, cell-free", "outline": "as §1"}, "[14]": {"target": "T2, Acid ceramidase (Homo sapiens)", "test": "Inhibition of human acid ceramidase using Rbm14-12 fluorogenic substrate incubated for 1 hr by fluorescence assay"}},
  "note": "Activity calls are given as the source filed them. The rule behind the calls is not given here.",
  "data": [
    {"smiles": "O=C(NCCCCc1ccccc1)n1cc(-c2ccc(F)cc2)oc1=O", "values": [
      {"measurement": "IC50", "setting": "Acid ceramidase [1]; read-out: IC50", "value": 185, "unit": "nM"},
      {"measurement": "t1/2", "setting": "[2]", "value": 1.5, "unit": "h"},
      {"measurement": "t1/2", "setting": "[3]", "value": 1, "unit": "h"},
      {"measurement": "solubility kinetic at 1 h, 250 µM", "setting": "[4]", "value": "< 1", "unit": "µM"}
    ]},
    {"smiles": "COc1ccccc1-c1cn(C(=O)NCCCCc2ccccc2)c(=O)o1", "values": [
      {"measurement": "IC50", "setting": "Acid ceramidase [1]; read-out: IC50", "value": 177, "unit": "nM"}
    ]},
    {"smiles": "O=c1[nH]cc(-c2ccccc2)o1", "values": [
      {"measurement": "IC50", "setting": "Acid ceramidase [1]", "value": "Not Active"}
    ]},
    {"smiles": "Cn1nc(-c2cn(C(=O)NCCCCc3ccccc3)c(=O)o2)c2ccccc21", "values": [
      {"measurement": "IC50", "setting": "Acid ceramidase [1]; read-out: IC50", "value": 92, "unit": "nM"}
    ]},
    {"smiles": "CCCCCCCCCCCCCC(=O)NCC(O)c1ccccc1", "note": "(configuration not stated)", "values": [
      {"measurement": "IC50", "setting": "Acid ceramidase [5]", "value": 1290, "unit": "nM"}
    ]},
    {"smiles": "CN1CCC(c2cccc(-c3cn(C(=O)NCCCCc4ccccc4)c(=O)o3)c2)CC1", "values": [
      {"measurement": "IC50", "setting": "Acid ceramidase [1]; read-out: IC50", "value": 153, "unit": "nM"},
      {"measurement": "remaining at 2 h, 2 µM", "setting": "[6]", "value": 73, "unit": "%"},
      {"measurement": "t1/2", "setting": "[2]", "value": "> 2", "unit": "h"},
      {"measurement": "t1/2", "setting": "[3]", "value": 0.5, "unit": "h"},
      {"measurement": "solubility kinetic at 1 h, 250 µM", "setting": "[4]", "value": 70, "unit": "µM"}
    ]},
    {"smiles": "COc1ccc(/C=C/C(=O)c2c(-c3ccccc3)c3ccccc3[nH]c2=O)cc1", "values": [
      {"measurement": "IC50", "setting": "Acid ceramidase [5]", "value": 28000, "unit": "nM"},
      {"measurement": "inhibition", "setting": "[7]", "value": 44, "unit": "%"},
      {"measurement": "IC50", "setting": "Acid ceramidase [8]", "value": 28000, "unit": "nM"}
    ]},
    {"smiles": "CCCCCNC(=O)n1c(-c2ccccc2)coc1=O", "values": [
      {"measurement": "IC50", "setting": "Acid ceramidase [1]; read-out: IC50", "value": 25, "unit": "nM"}
    ]},
    {"smiles": "CC(C)CNC(=O)n1cc(-c2ccc(F)c(C3CCN(C)CC3)c2)oc1=O", "values": [
      {"measurement": "inhibition", "setting": "[9]", "value": 26, "unit": "%"}
    ]},
    {"smiles": "CN1CCC(c2cc(-c3cn(C(=O)NCCCCc4ccccc4)c(=O)o3)ccc2F)CC1", "values": [
      {"measurement": "IC50", "setting": "Acid ceramidase [1]; read-out: IC50", "value": 341, "unit": "nM"},
      {"measurement": "remaining at 2 h, 2 µM", "setting": "[6]", "value": 80, "unit": "%"},
      {"measurement": "t1/2", "setting": "[2]", "value": "> 2", "unit": "h"},
      {"measurement": "t1/2", "setting": "[3]", "value": "> 1", "unit": "h"},
      {"measurement": "remaining at 1 h, 4.6 µM", "setting": "[10]", "value": 70, "unit": "%"},
      {"measurement": "solubility kinetic at 1 h, 250 µM", "setting": "[4]", "value": 30, "unit": "µM"}
    ]},
    {"smiles": "CN1CCC(c2cn(C(=O)NCCCCc3ccccc3)c(=O)o2)CC1", "values": [
      {"measurement": "IC50", "setting": "Acid ceramidase [1]; read-out: IC50", "value": 1400, "unit": "nM"}
    ]},
    {"smiles": "CN1CCC(c2cc(F)ccc2-c2cn(C(=O)NCCCCc3ccccc3)c(=O)o2)CC1", "values": [
      {"measurement": "IC50", "setting": "Acid ceramidase [1]; read-out: IC50", "value": 337, "unit": "nM"},
      {"measurement": "remaining at 2 h, 2 µM", "setting": "[6]", "value": 54, "unit": "%"},
      {"measurement": "t1/2", "setting": "[2]", "value": "> 2", "unit": "h"},
      {"measurement": "t1/2", "setting": "[3]", "value": "> 1", "unit": "h"},
      {"measurement": "remaining at 1 h, 4.6 µM", "setting": "[10]", "value": 51, "unit": "%"},
      {"measurement": "solubility kinetic at 1 h, 250 µM", "setting": "[4]", "value": 60, "unit": "µM"}
    ]},
    {"smiles": "O=C(NCCCCc1ccccc1)n1c(-c2ccc(Cl)cc2)coc1=O", "values": [
      {"measurement": "IC50", "setting": "Acid ceramidase [1]; read-out: IC50", "value": 5, "unit": "nM"}
    ]},
    {"smiles": "O=C(NCCCCc1ccccc1)n1cc(-c2cnc3ccccc3n2)oc1=O", "values": [
      {"measurement": "IC50", "setting": "Acid ceramidase [1]; read-out: IC50", "value": 37, "unit": "nM"}
    ]},
    {"smiles": "O=C(NCCCCc1ccccc1)n1c(-c2ccccc2)coc1=O", "values": [
      {"measurement": "half-life at 2 µM", "setting": "[11]", "value": 0.167, "unit": "h"}
    ]},
    {"smiles": "O=C(NCCCCc1ccccc1)N1C[C@@H](c2ccccc2)OC1=O", "values": [
      {"measurement": "inhibition", "setting": "[12]", "value": "inactive"}
    ]},
    {"smiles": "COc1cc(-c2cn(C(=O)NCCCCc3ccccc3)c(=O)o2)ccc1F", "values": [
      {"measurement": "IC50", "setting": "Acid ceramidase [1]; read-out: IC50", "value": 80, "unit": "nM"},
      {"measurement": "remaining at 2 h, 2 µM", "setting": "[6]", "value": 64, "unit": "%"},
      {"measurement": "t1/2", "setting": "[2]", "value": "> 2", "unit": "h"},
      {"measurement": "t1/2", "setting": "[3]", "value": "> 1", "unit": "h"},
      {"measurement": "remaining at 1 h, 4.6 µM", "setting": "[10]", "value": 74, "unit": "%"},
      {"measurement": "solubility kinetic at 1 h, 250 µM", "setting": "[4]", "value": "< 1", "unit": "µM"}
    ]},
    {"smiles": "O=C(NCCCCc1ccccc1)n1cc(-c2ccncc2)oc1=O", "values": [
      {"measurement": "IC50", "setting": "Acid ceramidase [1]; read-out: IC50", "value": 18, "unit": "nM"},
      {"measurement": "t1/2", "setting": "[2]", "value": 0.5, "unit": "h"},
      {"measurement": "t1/2", "setting": "[3]", "value": "> 1", "unit": "h"},
      {"measurement": "remaining at 1 h, 4.6 µM", "setting": "[10]", "value": 75, "unit": "%"},
      {"measurement": "solubility kinetic at 1 h, 250 µM", "setting": "[4]", "value": "< 1", "unit": "µM"}
    ]},
    {"smiles": "O=C(NCCCCc1ccccc1)N1C[C@H](c2ccccc2)OC1=O", "values": [
      {"measurement": "inhibition", "setting": "[12]", "value": "inactive"}
    ]},
    {"smiles": "O=C(CCCCCc1ccccc1)n1cc(-c2ccccc2)oc1=O", "values": [
      {"measurement": "inhibition", "setting": "[12]", "value": "inactive"}
    ]},
    {"smiles": "CCCCCCCC/C=C\\CCCCCCCC(=O)NCCO", "note": "[OLEOYLETHANOLAMIDE]", "values": [
      {"measurement": "IC50", "setting": "Acid ceramidase [5]", "value": 500000, "unit": "nM"}
    ]},
    {"smiles": "CCCCCCNC(=O)n1nc(C)cc1C(F)(F)F", "values": [
      {"measurement": "IC50", "setting": "Acid ceramidase [5]", "value": 14, "unit": "nM"},
      {"measurement": "half-life", "setting": "[13]", "value": 9, "unit": "min"}
    ]},
    {"smiles": "CCC(C)NC(=O)n1cc(-c2ccccc2)oc1=O", "note": "(racemic)", "values": [
      {"measurement": "inhibition", "setting": "[9]", "value": 21, "unit": "%"}
    ]},
    {"smiles": "CCOCCNC(=O)n1cc(-c2ccccc2)oc1=O", "values": [
      {"measurement": "IC50", "setting": "Acid ceramidase [1]; read-out: IC50", "value": 2040, "unit": "nM"},
      {"measurement": "t1/2", "setting": "[2]", "value": 1.33, "unit": "h"},
      {"measurement": "t1/2", "setting": "[3]", "value": "< 0.083", "unit": "h"},
      {"measurement": "solubility kinetic at 1 h, 250 µM", "setting": "[4]", "value": 20, "unit": "µM"}
    ]},
    {"smiles": "CN1CCC(c2cc(F)ccc2-c2c[nH]c(=O)o2)CC1", "values": [
      {"measurement": "inhibition", "setting": "[14]", "value": "inactive"}
    ]}
  ]
}
